# In PMC6579116 (Macromolecular bioscience, 2019):
# Experiments:
# [1] = TEM analysis of nanofiber formation, diameter and length; format: physicochemical; settings: 1 mM in PBS, 30 measurements from three images; for Length, Average / Length, Median: ImageJ
# How it was run: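 Nanofiber diameter and length were measured by hand on TEM images in ImageJ; overlapping fibers ruled out automated tracing.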
# [2] = Treatment study serum chemistry; format: in vivo, mouse; settings: for Creatine: 6 mg/kg
# [3] = test system: atherosclerosis in LDLR KO mice fed high fat diet; assay: Atherosclerosis treatment study; format: in vivo, mouse; settings: both sexes; IV twice per week for 8 weeks
# How it was run: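 LDLR KO mice on high-fat diet (20% fat, 0.2% cholesterol, 34% sucrose) from 4 weeks of age. After 14 weeks on diet, IV injection under isoflurane (dorsal penile vein, males; retro-orbital, females) twice weekly for 8 weeks. […] Controls: PBS, scrambled PA. Aortic root sections stained with Oil Red O; plaque area/total root area. n=8–10 mice/group; ANOVA with post-hoc t-test.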
# [4] = male LDLR KO mice, IV twice per week for 8 weeks
Molecule,"Diameter, Max. [1]","Diameter, Min. [1]","Length, Max. [1]","Length, Min. [1]","Length, Average [1]","Length, Median [1]","liver toxicity: aspartate aminotransferase (AST) in the blood in comparison to PBS, male mice [2, 4]","Creatine ([2]; mouse, in vivo, iv)",reversal of atherosclerosis from baseline levels [3],"liver toxicity: aspartate aminotransferase (AST) in the blood in comparison to PBS, male mice ([2]; mouse, in vivo, iv)"
C16-V2A2E2-G-DWFKAFYDKVAEKFKEAF-NH2 [ApoA1 PA],14.4 nm,6.2 nm,2183.3 nm,39.4 nm,626.9 nm,615.9 nm,Neither ApoA1-LXR PAs nor ApoA1 PAs increased AST levels,0(0–0.1) 0(0–0.1) 0(0–0.1) U/L,–,–
"O=C(O)Cc1cccc(OCCCN(Cc2cccc(C(F)(F)F)c2Cl)CC(c2ccccc2)c2ccccc2)c1 [LXR, GW3965, reference compound]",–,–,–,–,–,–,–,–,approximately 5%,significantly elevated levels
C16-V2A2E2-C-DWFAKDYFKKAFVEEFAK-NH2 [Scr PA],18.3 nm,8.8 nm,1472.9 nm,30.0 nm,403.8 nm,257.6 nm,significantly elevated levels,0(0–0.1) 0(0–0.1) 0(0–0.1) U/L,–,–
